For eleven compounds, IC50 and Ratio results are on record in ChEMBL document CHEMBL1145903, “Defining the molecular requirements for the selective delivery of polyamine conjugates into cells containing active polyamine transporters” (J Med Chem, 2003).

As usually defined, the IC50 is the point on the concentration scale where inhibition reaches its midpoint. The low end stands for greater potency in that assay, the high end for weaker potency in that assay.

One test relates to CHO (Chinese hamster). Kind of test: Cytotoxicity in CHO cell lines. The note with it: Cricetulus griseus.
The nature of test [1]: Ratio of IC50 value determined in L1210 cell lines to the IC50 value determined in DFMO treated L1210 cell lines was evaluated. The class given is functional.
The test system of a further test is CHO-MG (Chinese hamster). Kind of test: Cytotoxicity in CHO-MG cell lines. The note with it: Cricetulus griseus.
In test [2] the test system is L1210. Kind of test: Cytotoxicity in DFMO treated L1210 cell lines. The class given is functional, cell-based. Particulars: Mus musculus. A digest of the protocol: (§1)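 L1210 murine leukemia cells, early to mid log phase, in RPMI with 10% FCS, glutamine, antibiotics and 2 mM aminoguanidine at 37 °C, 5% CO2. Cells were seeded at 5 × 10^4 cells/mL with drug added at seeding. For line 3, DFMO at 5 mM was present in the medium from drug addition. After 48 h of exposure, growth was read as MTT formazan absorbance at 540 nm.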

A short description of test [3]: Ratio of IC50 value determined in CHO-MG cell lines to the IC50 value determined in CHO cell lines was evaluated.
For test [4], the system named is L1210. Nature of the test: Cytotoxicity in L1210 cell lines. The note with it: Mus musculus. It counts as functional, cell-based. A digest of the protocol:
as §1

With `Cl.Cl.NCCOCCOCCNCc1c2ccccc2cc2ccccc12`, the half-inhibitory concentration (IC50) in the test on CHO (Chinese hamster) amounted to 12.6 µM; in the test with CHO-MG (Chinese hamster), 15.9 µM; in the test on L1210 [2] it was 17 µM; in the test on L1210 [4], 11.3 µM. Besides, the Ratio stood at 0.7 in test [1] and 1.3 in test [3].
For `Cl.Cl.NCCCCCCCCNCc1c2ccccc2cc2ccccc12`, the IC50 is 4.9 µM in the test with CHO (Chinese hamster), 4.9 µM with CHO-MG (Chinese hamster), 4.6 µM in the test with L1210 [2] and 3 µM in the test with L1210 [4]. The Ratio in test [1] turned out to be 0.7; in test [3], 1.
Take `Cl.NCCCCNCCCCNCc1cccc2ccccc12`: the IC50 with CHO (Chinese hamster) is 0.6 µM; in the test with CHO-MG (Chinese hamster), over 100 µM. The Ratio in test [1] is on record as 1.1.
Taken in the same sequence, the figures for `Cl.NCCCCNCCCCNCc1c2ccccc2cc2ccccc12` were 0.45 µM, 66.7 µM and 2.
Turning to `Cl.NCCCCNCCCCNCc1ccccc1`, in test [1], the Ratio is 0.1. The compound also had a half-maximal inhibitory concentration (IC50) with L1210 [2] of 421 µM.
Take `Cl.NCCCCNCCCCNCc1ccc2ccc3cccc4ccc1c2c34`: the half-maximal inhibitory concentration (IC50) in the test on CHO (Chinese hamster) was found to be 0.46 µM; with CHO-MG (Chinese hamster), 15.5 µM; with L1210 [2], 0.36 µM. The Ratio in test [1] is given as 1.1.
With `Cl.NCCCNCCCCNCc1c2ccccc2cc2ccccc12`, the half-inhibitory concentration (IC50) amounted to 0.4 µM with CHO (Chinese hamster) and 9.5 µM with CHO-MG (Chinese hamster). The Ratio in test [1] is reported as 2; in test [3], 24.
With `Cl.NCC(O)CNCCCCNCc1c2ccccc2cc2ccccc12` (stereo unspecified), the IC50 in the test on CHO (Chinese hamster) was found to be 9.1 µM; with CHO-MG (Chinese hamster), 9.5 µM; with L1210 [2], 2.3 µM; in the test on L1210 [4], 1.5 µM. Besides, the Ratio in test [1] was 0.7; in test [3], 1.
In the case of `CCCCNCc1c2ccccc2cc2ccccc12.Cl`, the concentration for half-maximal inhibition (IC50) with CHO (Chinese hamster) stood at 10.5 µM; in the test on CHO-MG (Chinese hamster), 11.2 µM. In addition, the Ratio in test [1] stood at 0.7.
Take `Cl.Cl.NCCCCNCc1c2ccccc2cc2ccccc12`: the IC50 came out at 7.7 µM in the test with CHO (Chinese hamster) and 7.6 µM in the test with CHO-MG (Chinese hamster). Further, the Ratio in test [1] amounted to 0.7.
As to `Cl.NC1CCC(NCCCCNCc2c3ccccc3cc3ccccc23)CC1` (stereo unspecified), the IC50 worked out at 2.5 µM in the test with CHO (Chinese hamster), 17.4 µM with CHO-MG (Chinese hamster), 0.7 µM in the test with L1210 [2] and 1 µM in the test on L1210 [4]. The Ratio amounted to 1.4 in test [1] and 7 in test [3].
